Measured values taken from ChEMBL document CHEMBL1125014, “Synthesis and structure-activity relationships of new 9-N-alkyl derivatives of 9(S)-erythromycylamine” (1990).
Values after ≈ are worked out from the molar mass of the structure shown.

How the values were obtained:
Staphylococcus aureus [1] = assay: MIC value measured against staphylococcus aureus X1; type: functional
Mus musculus [2] = assay: ED50 value was measured by sc administration against streptococcus pneumoniae infection in mice (in vivo, in experiment 1); type: functional
Outline: (§1)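 Infected mice were dosed orally or subcutaneously at 1 and 5 h postinfection, 0.25 mL of antibiotic solution in 10% aqueous ethanol per dose. Tartaric acid was added where needed for solubility. Several dose concentrations were tested to give the ED50.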

Streptococcus pneumoniae [3] = assay: Effective dose against mice infected with streptococcus pneumoniae after peroral administration (in vivo); type: functional; settings: in Mus musculus, po
Rattus norvegicus [4] = organism: Rattus norvegicus; assay: Fluid concentration in liver tissue was determined in rats at 0.5 h; type: functional
Outline: (§2)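 Rats were gavaged at 20 mg/kg and tissues sampled 0.5–6 h after dosing. Drug was assayed microbiologically with Micrococcus luteus seeded in Antibiotic Media 1. Zone sizes were read against each compound's own standard curve. Values are the mean of three rats per time point, in μg/g.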

Haemophilus influenzae = assay: MIC value was measured against haemophilus influenzae CL; type: functional
Rattus norvegicus [5] = organism: Rattus norvegicus; assay: Fluid concentration in lung tissue was determined in rats at 4 h; type: functional
Outline: (§3)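 Rats dosed by gavage at 20 mg/kg; lung, liver, kidney, urine and serum sampled at 0.5, 1, 2, 4 and 6 h after dosing. Antibiotic measured by microbiological assay with Micrococcus luteus seeded in Antibiotic Medium 1. Zone sizes were read against the standard curve for the same compound. Each value is the average of three rats per time point.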

Rattus norvegicus [6] = organism: Rattus norvegicus; assay: Fluid concentration in liver tissue was determined in rats at 1 h; type: functional; outline: as §3
Rattus norvegicus [7] = assay: Plasma concentration in rats was determined by subcutaneous administration, 20 mg/kg at 20 min; type: functional, organism-based; parameters: dose 20 mg/kg
Outline: (§4)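 Peripheral plasma antibiotic levels in rats given 20 mg/kg orally or subcutaneously. Plasma was sampled at timed points after dosing. Levels were measured by microbiological agar assay with Micrococcus luteus seeded in Antibiotic Media 1, reading zone sizes, and were calculated from a standard curve for the appropriate compound. Each value is the average of three rats per time point, in μg/mL.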

Streptococcus pneumoniae [8] = assay: MIC value measured against streptococcus pneumoniae Park1; type: functional
Mus musculus [9] = assay: ED50 value was measured by sc administration against staphylococcus aureus infection in mice (in vivo, in experiment 1); type: functional; outline: as §1
Rattus norvegicus [10] = organism: Rattus norvegicus; assay: Fluid concentration in liver tissue was determined in rats at 2 h; type: functional; outline: as §3
Rattus norvegicus [11] = assay: Plasma concentration in rats was determined by subcutaneous administration, 20 mg/kg at 4 h; type: functional, organism-based; parameters: dose 20 mg/kg; outline: as §4
Rattus norvegicus [12] = organism: Rattus norvegicus
Mus musculus [13] = assay: Plasma concentration in mice was determined by subcutaneous administration, 20 mg/kg at 4 hr; type: functional, organism-based; parameters: dose 20 mg/kg
Outline: (§5)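 Mice given 20 mg/kg orally or subcutaneously; peripheral plasma sampled at 5, 20 and 40 min and at 1, 2 and 4 h after dosing. Microbiological assay used Micrococcus luteus seeded in Antibiotic Medium 1, with zone sizes converted by the compound's own standard curve. Each value is the average of five mice per time point.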

Rattus norvegicus [14] = organism: Rattus norvegicus; assay: Fluid concentration in lung tissue was determined in rats at 1 h; type: functional; outline: as §3
[15] = tested on: Staphylococcus epidermidis; assay: microbe, parasite or virus in culture; type: functional
Rattus norvegicus [16] = organism: Rattus norvegicus; assay: Fluid concentration in lung tissue was determined in rats at 2 h; type: functional; outline: as §3
Mus musculus [17] = assay: ED50 value was measured by po administration against staphylococcus aureus infection in mice (in vivo, in experiment 3); type: functional
Mus musculus [18] = assay: Plasma concentration in mice was determined by subcutaneous administration, 20 mg/kg at 20 min; type: functional, organism-based; parameters: dose 20 mg/kg; outline: as §5
Rattus norvegicus [19] = assay: Plasma concentration in rats was determined by subcutaneous administration, 20 mg/kg at 2 h; type: functional, organism-based; parameters: dose 20 mg/kg; outline: as §4
Mus musculus [20] = assay: ED50 value was measured by po administration against streptococcus pyogenes infection in mice (in vivo, in experiment 1); type: functional; outline: as §1
Mus musculus [21] = assay: Plasma concentration in mice was determined by oral administration, 20 mg/kg at 20 min; type: functional, organism-based; parameters: dose 20 mg/kg; outline: as §5
Mus musculus [22] = assay: Plasma concentration in mice was determined by subcutaneous administration, 20 mg/kg at 5 min; type: functional, organism-based; parameters: dose 20 mg/kg; outline: as §5
Mus musculus [23] = assay: ED50 value was measured by sc administration against streptococcus pneumoniae infection in mice (in vivo, in experiment 3); type: functional
Streptococcus pyogenes [24] = assay: MIC value measured against streptococcus pyogenes C203; type: functional
Streptococcus pyogenes [25] = assay: Effective dose against mice infected with streptococcus pyogenes after peroral administration (in vivo); type: functional; settings: in Mus musculus, po
Mus musculus [26] = assay: Plasma concentration in mice was determined by subcutaneous administration, 20 mg/kg at 1 hr; type: functional, organism-based; parameters: dose 20 mg/kg; outline: as §5
Mus musculus [27] = assay: ED50 value was measured by po administration against staphylococcus aureus infection in mice (in vivo, in experiment 1); type: functional; outline: as §1
Mus musculus [28] = assay: ED50 value was measured by sc administration against staphylococcus aureus infection in mice (in vivo, in experiment 3); type: functional
Mus musculus [29] = assay: Plasma concentration in mice was determined by subcutaneous administration, 20 mg/kg at 40 min; type: functional, organism-based; parameters: dose 20 mg/kg; outline: as §5
Rattus norvegicus [30] = organism: Rattus norvegicus; assay: Fluid concentration in kidney tissue was determined in rats at 2 h; type: functional; outline: as §2
Staphylococcus aureus [31] = assay: Effective dose against mice infected with Staphylococcus aureus after peroral administration (in vivo); type: functional; settings: in Mus musculus, po
Rattus norvegicus [32] = organism: Rattus norvegicus; assay: Fluid concentration in kidney tissue was determined in rats at 6 h; type: functional; outline: as §2
Mus musculus [33] = assay: Plasma concentration in mice was determined by subcutaneous administration, 20 mg/kg at 2 hr; type: functional, organism-based; parameters: dose 20 mg/kg; outline: as §5
Mus musculus [34] = assay: ED50 value was measured by po administration against streptococcus pneumoniae infection in mice (in vivo, in experiment 3); type: functional
Rattus norvegicus [35] = assay: Plasma concentration in rats was determined by oral administration, 20 mg/kg at 40 min; type: functional, organism-based; parameters: dose 20 mg/kg; outline: as §4
Rattus norvegicus [36] = organism: Rattus norvegicus; assay: Fluid concentration in lung tissue was determined in rats at 6 h; type: functional; outline: as §3
Rattus norvegicus [37] = organism: Rattus norvegicus; assay: Fluid concentration in liver tissue was determined in rats at 4 h; type: functional; outline: as §3
Mus musculus [38] = assay: ED50 value was measured by po administration against streptococcus pneumoniae infection in mice (in vivo, in experiment 1); type: functional; outline: as §1
Rattus norvegicus [39] = assay: Plasma concentration in rats was determined by subcutaneous administration, 20 mg/kg at 40 min; type: functional, organism-based; parameters: dose 20 mg/kg; outline: as §4
Rattus norvegicus [40] = organism: Rattus norvegicus; remark: listed apart in the source
Mus musculus [41] = assay: ED50 value was measured by po administration against streptococcus pyogenes infection in mice (in vivo, in experiment 3); type: functional
Rattus norvegicus [42] = organism: Rattus norvegicus; assay: Fluid concentration in kidney tissue was determined in rats at 1 h; type: functional; outline: as §2
Mus musculus [43] = assay: ED50 value was measured by sc administration against streptococcus pyogenes infection in mice (in vivo, in experiment 1); type: functional; outline: as §1
Rattus norvegicus [44] = organism: Rattus norvegicus; assay: Fluid concentration in lung tissue was determined in rats at 0.5 h; type: functional; outline: as §3

CCCN[C@@H]1[C@H](C)[C@@H](O)[C@](C)(O)[C@@H](CC)OC(=O)[C@H](C)[C@@H](OC2CC(C)(OC)C(O)C(C)O2)[C@H](C)[C@@H](OC2OC(C)CC(N(C)C)C2O)[C@](C)(O)C[C@H]1C (stereo not given in full)
MIC (Staphylococcus aureus [1]): 0.25 µg/mL (≈ 0.322 µM) | ED50 (Mus musculus [2]): 1.6 mg/kg | ED50 (Streptococcus pneumoniae [3]): 7 mg/kg | Activity (Rattus norvegicus [4]): 0.08 µg/mL | MIC (Haemophilus influenzae): 0.5 µg/mL (≈ 0.643 µM) | Activity (Rattus norvegicus [5]): 5.46 µg/mL | Activity (Rattus norvegicus [6]): 0.17 µg/mL | Plasma concentration (Rattus norvegicus [7]): 0.07 µg/mL | MIC (Streptococcus pneumoniae [8]): 0.015 µg/mL (≈ 0.0193 µM) | ED50 (Mus musculus [9]): 4.7 mg/kg | Activity (Rattus norvegicus [10]): 2.99 µg/mL | Plasma concentration (Rattus norvegicus [11]): 0.23 µg/mL | Plasma concentration (Rattus norvegicus [12]): 0.04 µg/mL | Plasma concentration (Mus musculus [13]): 0.06 µg/mL | Activity (Rattus norvegicus [14]): 2.25 µg/mL | MIC [15]: 0.12 µg/mL (≈ 0.154 µM) | Activity (Rattus norvegicus [16]): 4.9 µg/mL | ED50 (Mus musculus [17]): 13 mg/kg | Plasma concentration (Mus musculus [18]): 0.75 µg/mL | Plasma concentration (Rattus norvegicus [19]): 0.18 µg/mL | ED50 (Mus musculus [20]): 9 mg/kg | Plasma concentration (Mus musculus [21]): 0.01 µg/mL | Plasma concentration (Mus musculus [22]): 1.58 µg/mL | ED50 (Mus musculus [23]): 1.8 mg/kg | MIC (Streptococcus pyogenes [24]): 0.03 µg/mL (≈ 0.0386 µM) | ED50 (Streptococcus pyogenes [25]): 3 mg/kg | Plasma concentration (Mus musculus [26]): 0.39 µg/mL | ED50 (Mus musculus [27]): 19 mg/kg | ED50 (Mus musculus [28]): 6.1 mg/kg | Plasma concentration (Mus musculus [29]): 0.47 µg/mL | Activity (Rattus norvegicus [30]): 3.25 µg/mL | ED50 (Staphylococcus aureus [31]): 12 mg/kg | Activity (Rattus norvegicus [32]): 3.21 µg/mL | Plasma concentration (Mus musculus [33]): 0.11 µg/mL | ED50 (Mus musculus [34]): 6 mg/kg | Plasma concentration (Rattus norvegicus [35]): 0.01 µg/mL | Activity (Rattus norvegicus [36]): 5.08 µg/mL | Activity (Rattus norvegicus [37]): 3.06 µg/mL | ED50 (Mus musculus [38]): 14 mg/kg | Plasma concentration (Rattus norvegicus [39]): 0.14 µg/mL | Plasma concentration (Rattus norvegicus [40]): 0.08 µg/mL | ED50 (Mus musculus [41]): 6 mg/kg | Activity (Rattus norvegicus [42]): 0.31 µg/mL | ED50 (Mus musculus [43]): 1.7 mg/kg | Activity (Rattus norvegicus [44]): 0.31 µg/mL
